# Screening results from PubChem BioAssay.
# Shown are actives, neighbours in structure and some others; about 3% of the full set was active somewhere.
# Measles CPE: protection of cells from measles virus | 140,000 compounds, 1.5% hits | Measles virus-infected cells, CPE protection, absorbance | protection (pct of control), % at 4 µM; in the data active means protection mostly above about 24%, no sharp cut-off; inactive means mostly below about 26%
# sEH act: increases human soluble epoxide hydrolase activity; activation, % at 2 µM; 91,000 compounds, 0.04% hits; purified human sEH enzymatic activity, activator screen; P34913; in the data active means activation above about 37%
# Target sequence (P34913 whole entry, looked up): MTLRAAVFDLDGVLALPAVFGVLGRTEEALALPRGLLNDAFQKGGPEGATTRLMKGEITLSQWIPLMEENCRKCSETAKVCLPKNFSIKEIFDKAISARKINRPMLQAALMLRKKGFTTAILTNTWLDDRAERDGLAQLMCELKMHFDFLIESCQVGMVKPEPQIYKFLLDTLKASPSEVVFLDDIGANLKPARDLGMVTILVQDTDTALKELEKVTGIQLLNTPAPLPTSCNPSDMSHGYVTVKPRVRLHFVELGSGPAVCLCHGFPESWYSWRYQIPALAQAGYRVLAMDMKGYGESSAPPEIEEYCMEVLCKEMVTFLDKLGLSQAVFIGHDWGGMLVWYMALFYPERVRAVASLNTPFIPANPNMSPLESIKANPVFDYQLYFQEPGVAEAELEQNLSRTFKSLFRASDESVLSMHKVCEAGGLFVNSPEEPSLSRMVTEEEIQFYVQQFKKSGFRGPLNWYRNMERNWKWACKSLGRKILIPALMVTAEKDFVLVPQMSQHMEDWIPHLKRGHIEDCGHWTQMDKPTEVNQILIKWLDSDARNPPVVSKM
# Yeast life ext: extends the lifespan of yeast | AID 775 | 130,000 compounds, 0.68% hits | inhibition of the nicotinamide effect, % at 10 µM | S. cerevisiae growth with nicotinamide, OD615; deaD strain in restrictive glucose medium;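 active means inhibition above a set limit, placed 3 SD over the median of all compounds, cut at about 26% in these data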;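 further: 0% = nicotinamide-treated wells and 100% = cells grown without nicotinamide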
#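 Assay system: engineered S. cerevisiae DeaD replicative-lifespan strain, galactose-grown log-phase cells; Buffer or medium: CSMM-D glucose medium, restrictive; Probe or stimulus: nicotinamide 1.5 mM; Compound: single dose 10 µM compound, 0.25% DMSO; Schedule: 4 h preincubation then 48 h treatment at 30 °C; Technique: OD615 measurement.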
# Yeast growth inh: yeast BB579 growth reduction in restrictive medium | AID 804 | inhibition, % at 10 µM | 140,000 compounds, 0.51% hits | S. cerevisiae BB579 growth, OD615, 48 h;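 active means inhibition above a set limit, 3 SD over the mean compound inhibition, cut at about 44% in these data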
#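 System: Saccharomyces cerevisiae DeaD strain BB579, replicative lifespan model yeast. Buffer or medium: restrictive glucose-based CSMM-D medium. Doses: one dose, 10 µM compound with 0.25% DMSO. Timing: 4 h preincubation and 48 h exposure at 30 °C. Detection: turbidity as optical density at 615 nm. Benchmarks: amphotericin B 10 µg/mL, positive.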
# sdo1 growth: compounds rescuing growth of sdo1-depleted yeast, bone marrow failure model | S. cerevisiae sdo1-depleted JHY4D growth rescue, OD600 30 h; stronger effect = higher value; pdr5 snq2 efflux-pump mutant strain | z-score at 10 µM | 140,000 compounds, 0.21% hits;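 active means z-score above 3 at both the 24 hr and the 30 hr optical density reads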;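 further: z-score against mean and SD of all compound wells on the same plate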
# sEH inh: blocks human soluble epoxide hydrolase activity; inhibition, % at 2 µM; P34913; 91,000 compounds, 0.34% hits; AID 707; recombinant human sEH enzymatic activity assay; in the data active means inhibition above about 80%
# The depositor's hits bear a star; x = no result given.
SMILES,Measles CPE,sEH act,Yeast life ext,Yeast growth inh,sdo1 growth,sEH inh
O=C(N/N=C/c1c[nH]c2ccccc12)c1ccncc1,24.5,x,2.5,-31.6,0.82,x
O=C(COC(=O)C1(c2ccc(F)cc2)CCCC1)N1CCc2ccccc21,5.0,x,5.5,-5.8,-1.39,x
O=C(/C(=N/N=C/c1ccc(O)c(O)c1O)c1ccccc1)c1ccccc1,23.3,x,-10.6,95.1*,-0.58,x
N#C/C(=C\c1ccccc1)c1nc2ncccc2[nH]1,55.8*,2.0,-9.2,-31.7,0.46,-2.0
CC(C)(C)n1nc(-c2ccc(F)cc2)c2c(N)ncnc21,1.1,-7.4,-6.1,87.6*,-2.67,5.5
COc1cc(CC(C#N)(CO)c2nc3ccccc3[nH]2)ccc1OC(F)F (stereo not drawn),14.7,x,4.1,-30.4,0.33,x
Cc1cccc(NC(=O)Cn2cnc3ccccc3c2=O)c1C,5.6,8.0,-22.1,10.7,1.08,-5.7
C=CCn1c(-c2ccc(OC)cc2)csc1=Nc1c(C)n(C)n(-c2ccccc2)c1=O,1.9,14.7,99.9*,-37.8,-0.71,-13.1
c1ccc(-c2c3ccccc3nc3[nH]c4ccccc4c23)cc1,19.9,x,-3.9,-40.0,-1.12,x
CCn1ncc(Br)c1C(=O)Nc1ccc(C(=O)OC(C)C)cc1,38.3*,-1.7,-16.6,-36.3,-1.06,0.8
Cc1nnc(C)n1/N=C/c1cc(Br)cc(Br)c1O,3.2,x,-30.9,99.8*,0.54,x
O=C(C[n+]1ccc(-c2nnc3n2CCC3)cc1)c1ccc(Cl)cc1,26.6,x,-2.2,9.0,0.61,x
OC(Cc1cccnc1)(Cc1cccnc1)c1cc2ccccc2[nH]1,19.5,x,-2.5,-13.4,0.41,x
O=C(Nc1ccccc1)N1CCn2c(nc3ccccc32)C1,47.8*,13.1,-6.4,-12.0,1.1,-12.5
COc1ccc2cc3cc(C(=O)Nc4cc(OC)c(OC)c(OC)c4)oc3nc2c1,8.6,-8.5,-8.4,-14.5,0.32,8.9
Cc1ccccc1N1C(S)=C(C#N)C(=O)NC12CCCCC2,-0.1,x,-0.4,-3.5,1.01,x
CCc1ccc2c(c1)C1(NN=C(c3cccc4ccccc34)S1)C(=O)N2 (stereo not drawn),8.1,2.5,x,66.0*,-0.7,-1.0
Cc1ccnc(SCc2cc(=O)c(OC(=O)c3ccc(Br)o3)co2)n1,3.8,x,25.5,5.1,0.58,x
COc1cccc(C(=O)CSc2nnc(CNc3nc(-c4ccccc4)cs3)n2C)c1,52.5*,-1.9,-16.6,-41.2,-1.98,2.2
CCN1/C(=C/c2ccc3cccc(C)c3[n+]2CC)Sc2ccccc21,5.6,8.5,-13.2,95.9*,-3.14,-6.1
COC1=Cc2c(ccc3ccc(=O)oc23)OC1(C)C,1.0,x,-35.1,1.7,-0.72,x
COC(=O)c1c(-c2ccccc2)csc1NC(=O)c1ccco1,25.8,8.0,-7.9,0.6,-0.3,-9.4
CCCCOC(=O)n1c(=O)oc2cc(S(=O)(=O)N3CCCCC3)ccc21,9.2,-5.9,68.5*,-45.8,-0.95,4.4
COC(=O)c1ccc(C)c(NC(=O)c2c(-c3ccccc3)noc2C)c1,15.8,x,-11.6,9.5,-0.27,x
O=C(O)CSc1nnc(-c2ccccc2)o1,33.2*,9.2,-19.2,-17.2,0.73,-11.8
SMILES,Measles CPE,sEH act,Yeast life ext,Yeast growth inh,sdo1 growth,sEH inh
Cc1cccc2c1CC(C)(C)N/C2=C\C(N)=O,5.0,x,6.6,-49.4,0.07,x
N#Cc1c(Nc2ccccc2)sc(C(=O)c2ccccc2)c1N,68.5*,-6.6,-21.7,-41.6,-1.7,8.7
CCCCCC(=O)Nc1ccc2oc(-c3cncc(Br)c3)nc2c1,7.0,-81.9,-13.9,-18.6,-1.47,82.4*
CC(C)(Oc1ccc(Cl)cc1)C(=O)N(Cc1ccccc1)c1ccccn1,13.0,x,25.2,-24.5,-0.18,x
COc1ccc(Cn2c(-c3ccc(C)cc3)nc3c(c(=O)c4ccccc4n3C)c2=O)cc1,16.9,x,4.6,-28.3,-0.3,x
Cc1cccc2sc(NNC(=O)c3ccc4c(c3)OCCO4)nc12,36.7*,x,-4.7,10.2,-0.67,x
Cc1nc2ccccc2c(=O)n1/N=C/c1ccccn1,6.9,4.4,-9.8,-10.4,0.87,-4.8
